From paper PMC2804273 (Journal of Medicinal Chemistry, 2009)

System: BSF T. brucei brucei strain Lister 427
Assay: Alamar blue viability test, cytotoxicity against cultured parasites
Type: cell-based, Trypanosoma brucei brucei
Details: ED50 determined in the presence of sub-ED50 MTX (0.5-2.5 μM)
In short: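 Bloodstream-form T. brucei brucei Lister 427, grown at 37 °C and 5% CO2 in HMI-9 with 10% fetal calf serum, high folate left unreduced, and neomycin pressure to keep T7 polymerase and tetracycline repressor. […] Values are mean ± std dev (n = 4). Synergy was judged by comparing the area under the slope with half the product of the two ED50 values.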

SMILES	Interaction in combination with MTX (synergy)
CCc1nc(N)nc(N)c1-c1ccc(Cl)cc1 [PYR, pyrimethamine]	does not act synergistically
N#Cc1c(-c2ccc3c(c2)OCO3)[nH]c2nc(N)[nH]c(=O)c12 [compound 13]	acts synergistically
